Laboratory results taken from PMC7529613 (International Journal for Parasitology: Drugs and Drug …, 2020).

What was measured:
Cytotoxicity assay [1] = type: cell-based; details: human, uninfected HCT-8 cells
Summary of the method: (§1)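 Confluent host cells were used: HCT-8 in phenol-red-free supplemented RPMI 1640, HFF in phenol-red-free DMEM with 10% FBS. Test compound in DMSO was added at 0–700 μM, with matched DMSO controls, for 48 h at 37 °C/5% CO2. WST-1 was added for 1 h in the dark and absorbance read at 420 nm. Viability inhibition was taken relative to DMSO. IC50 came from dose–response curves of triplicate means.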

T. gondii = T. gondii growth inhibitory assay; type: cell-based, Toxoplasma gondii; details: for IC50: read-out: IC50 T. gondii (anti-Toxoplasma IC50); for selectivity ratio at 48 h: human, Selectivity index (SI) = Cytotoxicity IC50/Anti-parasitic IC50, HFF cytotoxicity IC50 / anti-Toxoplasma IC50
Summary of the method: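 YFP-expressing RH-strain tachyzoites (~3500/well) were added to confluent HFF in supplemented IMDM. Test compound in DMSO (20 μM single dose, or 0–8 μM / 0–40 μM series) was added immediately or 2 h post-infection. Atovaquone 0.48 μM was the positive control; DMSO the negative. After 48 h at 37 °C/5% CO2, parasite YFP fluorescence was quantified by microscopy. IC50 came from triplicate-mean dose–response curves. SI = HFF cytotoxicity IC50/anti-Toxoplasma IC50.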

C. parvum = C. parvum growth inhibitory assay; type: cell-based, Cryptosporidium parvum
Summary of the method: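 Sporozoites were excysted (HBSS, 60 min at 37 °C, then 1.5% sodium taurocholate, 60 min) and […]. 4 × 10^4 were added per well to confluent HCT-8 cells in supplemented RPMI-1640. […] After 72 h at 37 °C/5% CO2: fixed, antibody-stained, microscopy fluorescence quantified. […] Triplicate, ≥3 repeats.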

Cytotoxicity assay [2] = type: cell-based; details: human, uninfected HFF cells
Summary of the method: as §1

Cryptosporidium = details: read-out: anti-Cryptosporidium IC50; ref Li et al., 2019; cited from earlier work
[3] = Toxoplasma gondii, HFF, 48 h, read-out: Inhibition of T. gondii growth

Row | Structure (SMILES) | IC50 at 48 h (Cytotoxicity assay [2]) [µM] | IC50 (T. gondii; Toxoplasma gondii, HFF, 48 h) [µM] | inhibition at 20 µM (T. gondii; [3]) [%] | selectivity ratio at 48 h (T. gondii) | also measured
1 | CC(C)=CCC/C(C)=C\COC(=O)NC(=O)C12CC3CC(CC(C3)C1)C2 [GMG-1-09, (Z)-3,7-Dimethylocta-2,6-dien-1-yl (adamantane-1-carbonyl)carbamate] |  |  |  |  | IC50 at 48 h (Cytotoxicity assay [1]): 450 µM; IC50 T. gondii (anti-Toxoplasma IC50) (T. gondii; YFP-expressing RH tachyzoites in HFF cells, 48 h of culture): not potent; inhibition at 20 µM (C. parvum; Cryptosporidium parvum, HCT-8, read-out: Inhibition of C. parvum growth): ~70%; selectivity ratio at 72 h (C. parvum; human, Selectivity index (SI) = Cytotoxicity IC50/Anti-parasitic IC50, HCT-8 cytotoxicity IC50 / anti-Cryptosporidium IC50): ~14
2 | COc1ccccc1C(=O)NC(=O)NC(=O)c1ccccc1OC [JS-1-09, N,N′-Carbonylbis(2-methoxybenzamide)] | 64 | 1.21 | ~100 | ~53 | Inhibition of T. gondii growth (T. gondii; 8 μM compound, 48 h): almost completely inhibited; Selectivity index (SI) = Cytotoxicity IC50/Anti-parasitic IC50 (T. gondii; HFF cytotoxicity IC50 / anti-Toxoplasma IC50): 52.9
3 | CC(C)=CCC/C(C)=C/CNC(=O)NC(=O)c1ccc(F)c(F)c1F [JS-2-20, (E)-N-((3,7-Dimethylocta-2,6-dien-1-yl)carbamoyl)-2,3,4-trifluorobenzamide] | 62.6 | 10.9 | ~80 | 5.7 | 
4 | O=C(NC(=O)c1ccc(F)c(F)c1F)OC1C2CC3CC(C2)CC1C3 (stereo not drawn) [JS-2-35, Adamantan-2-yl (2,3,4-trifluorobenzoyl)carbamate] | 59.2 | 10.5 | ~80 | 5.6 | 
5 | O=C(NC(=O)c1ccc(F)c(F)c1F)OC12CC3CC(CC(C3)C1)C2 [JS-2-49, Adamantan-1-yl (2,3,4-trifluorobenzoyl)carbamate] | 65.5 | 12.1 | ~90 | 5.4 | 
6 | O=C1C(O)=C([C@H]2CC[C@H](c3ccc(Cl)cc3)CC2)C(=O)c2ccccc21 [atovaquone, reference compound] |  |  |  |  | inhibition at 0.5 µM (T. gondii; [3]): ~100%
7 | NC[C@@H]1O[C@H](O[C@H]2[C@@H](O)[C@H](O[C@@H]3[C@@H](O)[C@H](N)C[C@H](N)[C@H]3O[C@H]3O[C@H](CO)[C@@H](O)[C@H](O)[C@H]3N)O[C@@H]2CO)[C@H](N)[C@@H](O)[C@@H]1O [paromomycin] |  |  |  |  | IC50 (Cryptosporidium): 450 µM
